ChEMBL document CHEMBL1129795, “2-Azetidinone cholesterol absorption inhibitors: structure-activity relationships on the heterocyclic nucleus” (1996)

What was measured:
[1] = target: T1, Sterol O-acyltransferase 1 (Rattus norvegicus) (UniProt O70536); test: In vitro for inhibitory activity against Acyl coenzyme A:cholesterol acyltransferase 1 from rat liver microsomes at 50 uM
T1 sequence (whole entry): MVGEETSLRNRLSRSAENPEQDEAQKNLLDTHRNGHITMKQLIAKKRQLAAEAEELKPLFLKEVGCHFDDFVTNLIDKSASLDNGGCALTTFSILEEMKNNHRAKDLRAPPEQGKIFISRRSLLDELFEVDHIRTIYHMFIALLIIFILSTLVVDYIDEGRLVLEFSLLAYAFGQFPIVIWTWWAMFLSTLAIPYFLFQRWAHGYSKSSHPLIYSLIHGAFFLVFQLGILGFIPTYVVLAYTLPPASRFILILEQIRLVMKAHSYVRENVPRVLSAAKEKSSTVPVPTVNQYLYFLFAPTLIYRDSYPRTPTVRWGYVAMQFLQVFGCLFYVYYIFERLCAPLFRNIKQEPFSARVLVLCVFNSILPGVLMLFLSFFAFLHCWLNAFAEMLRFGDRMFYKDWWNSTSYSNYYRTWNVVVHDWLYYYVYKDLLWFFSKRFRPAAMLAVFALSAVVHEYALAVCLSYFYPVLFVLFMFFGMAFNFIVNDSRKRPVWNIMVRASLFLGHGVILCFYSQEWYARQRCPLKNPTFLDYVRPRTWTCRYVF
How it was run: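 Rat liver microsomes were used to measure ACAT activity as the formation of cholesteryl [3H]oleate from cholesterol and [3H]oleoyl CoA. Results are given as percent inhibition at a single concentration.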

Cricetinae gen. sp. [2] = test: In vivo cholesterol absorption inhibitory activity using 7-day cholesterol-fed hamster model (expressed as percent change in serum cholesterol at 50 mg/kg/day); assay type: functional, Cricetulus griseus
How it was run: (§1)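 Hamsters were fed a high-cholesterol diet for 7 days and gavaged once daily with compound in 0.2 mL corn oil. On the last day, animals were sacrificed and hepatic and serum lipids were determined. Results are given as percent change in hepatic cholesteryl ester or serum cholesterol concentration versus diet-fed controls gavaged with corn oil without drug.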

Cricetinae gen. sp. [3] = test: In vivo for cholesterol absorption inhibitory activity using 7-day cholesterol-fed hamster model (expressed as percent change in cholesteryl esters at 50 mg/kg/day); assay type: functional, Cricetulus griseus; how it was run: as §1
Cricetinae gen. sp. [4] = test: Compound was tested in vivo for Cholesterol absorption inhibitory activity by using 7-day cholesterol-fed hamster model.(change in serum cholesterol( tested at 50 mg/kg/day).; assay type: functional; how it was run: as §1
Cricetinae gen. sp. [5] = test: Compound was tested in vivo for Cholesterol absorption inhibitory activity by using 7-day cholesterol-fed hamster model.(change in % change in cholesteryl esters(tested at 50 mg/kg/day).; assay type: functional, Cricetulus griseus; how it was run: as §1

inhibition [1]	Structure (SMILES)	Change (Cricetinae gen. sp. [2])	Change (Cricetinae gen. sp. [3])	Change (Cricetinae gen. sp. [4])	Change (Cricetinae gen. sp. [5])
-6%	COc1ccc(N2C(=O)[C@H](CCCc3ccccc3)[C@H]2c2ccc(CO)cc2)cc1	-21%	-46%	–	–
21%	COc1ccc(N2C(=O)[C@H](CCCc3ccccc3)[C@H]2c2ccc([N+](=O)[O-])cc2)cc1	-11%	0%	–	–
63%	COc1ccc(N2C(=O)[C@H](CCCc3ccccc3)[C@H]2c2ccc(N)cc2)cc1	0%	0%	–	–
8%	COc1ccc(N2C(=O)[C@H](CCCc3ccccc3)[C@H]2c2ccc(O)cc2)cc1	-16%	-48%	–	–
–	COc1ccc(N2C(=O)[C@H](CCCc3ccccc3)[C@H]2c2ccc(O)c(O)c2)cc1	–	–	0%	–
59%	COc1ccc(N2C(=O)[C@H](CCCc3ccccc3)[C@H]2c2ccc(OC(C)C)cc2)cc1	-38%	-94%	–	–
68%	CCOc1ccc([C@@H]2[C@@H](CCCc3ccccc3)C(=O)N2c2ccc(OC)cc2)cc1	-52%	-98%	–	–
–	CCCCCCCCCC[C@@H]1C(=O)N(c2ccc(OC)cc2)[C@@H]1c1ccc(OC)cc1	–	–	0%	-15%
53%	COc1ccc(N2C(=O)[C@H](CCCc3ccccc3)[C@H]2c2ccc(OC)c(OC)c2)cc1	-11%	-33%	–	–
20%	COc1ccc(N2C(=O)[C@@H](CCCc3ccccc3)[C@H]2c2ccc(O)cc2)cc1	-31%	-75%	–	–
–	CCCCCCCCCC[C@H]1C(=O)N(c2ccc(OC)cc2)[C@@H]1c1ccc(OC)cc1	–	–	0%	-18%
–	CCC(=O)Oc1ccc(N2C(=O)[C@H](CCCc3ccccc3)[C@H]2c2ccc(OC)cc2)cc1	–	–	-22%	-54%
39%	COc1ccc(N2C(=O)[C@@H](CCCc3ccccc3)[C@H]2c2cccc(OC)c2)cc1	-19%	-54%	–	–
18%	COc1ccc(N2C(=O)[C@H](CCCc3ccccc3)[C@H]2c2ccc(C)cc2)cc1	-20%	-21%	–	–
22%	COc1ccc(N2C(=O)[C@H](CCCc3ccccc3)[C@H]2c2ccccc2)cc1	-6%	-15%	–	–
–	COc1ccc([C@@H]2[C@@H](CCCc3ccccc3)C(=O)N2c2cccc(N)c2)cc1	-25%	-54%	–	–
–	O=C1[C@H](CCCc2ccccc2)[C@@H](c2ccc(O)cc2)N1c1ccc(O)cc1	-35%	-90%	–	–
–	CC[C@]1(CCCc2ccccc2)C(=O)N(c2ccc(OC)cc2)[C@@H]1c1ccc(OC)cc1	0%	0%	–	–

inhibition [1]	Structure (SMILES)	Change (Cricetinae gen. sp. [2])	Change (Cricetinae gen. sp. [3])	Change (Cricetinae gen. sp. [4])	Change (Cricetinae gen. sp. [5])
–	COc1ccc([C@@H]2[C@@H](CCc3ccccc3)C(=O)N2c2ccc(OC)cc2)cc1	0%	0%	–	–
–	COc1ccc([C@@H]2[C@@H](CCCCc3ccccc3)C(=O)N2c2ccc(OC)cc2)cc1	-8%	-23%	–	–
–	COc1ccc([C@@H]2[C@@H](CCCc3ccccc3)C(=O)N2c2ccccc2OC)cc1	-49%	-87%	–	–
21%	COc1ccc(N2C(=O)[C@H](CCCc3ccccc3)[C@H]2c2cccc(OC)c2)cc1	-17%	-24%	–	–
–	COc1ccc([C@@H]2[C@@H](CCCc3ccccc3)C(=O)N2Cc2ccccc2)cc1	0%	16%	–	–
–	COc1ccc([C@@H]2[C@@H](CCCc3ccccc3)C(=O)N2C2CC2)cc1	-20%	-61%	–	–
–	COc1ccc([C@H]2N(c3ccc(OC)cc3)C(=O)[C@]2(Cc2ccccc2)c2ccccc2)cc1	23%	-15%	–	–
–	COc1ccc([C@@H]2[C@@H](CCCCCCc3ccccc3)C(=O)N2c2ccc(OC)cc2)cc1	-19%	-17%	–	–
–	COc1ccc([C@@H]2[C@H](CCCCCCc3ccccc3)C(=O)N2c2ccc(OC)cc2)cc1	-29%	0%	–	–
–	COc1ccc(N2C(=O)[C@@H](CCCc3ccccc3)[C@H]2c2ccc(OC)c(OC)c2)cc1	0%	0%	–	–
–	COc1ccc(N2C(=O)[C@H](CCCc3ccccc3)[C@H]2c2ccc(Oc3ccccc3)cc2)cc1	-37%	-77%	–	–
–	CCCCOc1ccc([C@@H]2[C@@H](CCCc3ccccc3)C(=O)N2c2ccc(OC)cc2)cc1	-34%	-64%	–	–
–	CCOc1ccc(N2C(=O)[C@H](CCCc3ccccc3)[C@H]2c2ccc(OC)cc2)cc1	-57%	-96%	–	–
–	COc1ccc([C@H]2N(c3ccc(OC)cc3)C(=O)C2(c2ccccc2)c2ccccc2)cc1	0%	0%	–	–
–	CC[C@@]1(CCCc2ccccc2)C(=O)N(c2ccc(OC)cc2)[C@@H]1c1ccccc1	0%	0%	–	–
79%	CCOc1ccc([C@@H]2[C@H](CCCc3ccccc3)C(=O)N2c2ccc(OC)cc2)cc1	-48%	-93%	–	–
–	COc1ccc([C@@H]2[C@@H](CCCc3ccccc3)C(=O)N2c2ccc(Cl)cc2)cc1	-44%	-93%	–	–
